Compound activity: PubChem BioAssay, The Scripps Research Institute Molecular Screening Center
Rows were chosen to be rich in hits. Some 2.7% of all compounds tested hit in one or more screens of this group.
OX1R antag-1 = human HCRTR1 antagonism. O43613. CHO/OX1R cells, Fluo-8 calcium fluorescence, orexin A. inhibition, % at 5 µM. hit rate 0.43% among 330,000;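 active = inhibition above its plate's threshold, mean inhibition of all tested compounds on the plate plus 3 SD, cut at about 37% in these data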;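 also: 0% = orexin A challenge wells and 100% = SB-334867-A antagonist wells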
Target sequence (O43613 whole entry, looked up): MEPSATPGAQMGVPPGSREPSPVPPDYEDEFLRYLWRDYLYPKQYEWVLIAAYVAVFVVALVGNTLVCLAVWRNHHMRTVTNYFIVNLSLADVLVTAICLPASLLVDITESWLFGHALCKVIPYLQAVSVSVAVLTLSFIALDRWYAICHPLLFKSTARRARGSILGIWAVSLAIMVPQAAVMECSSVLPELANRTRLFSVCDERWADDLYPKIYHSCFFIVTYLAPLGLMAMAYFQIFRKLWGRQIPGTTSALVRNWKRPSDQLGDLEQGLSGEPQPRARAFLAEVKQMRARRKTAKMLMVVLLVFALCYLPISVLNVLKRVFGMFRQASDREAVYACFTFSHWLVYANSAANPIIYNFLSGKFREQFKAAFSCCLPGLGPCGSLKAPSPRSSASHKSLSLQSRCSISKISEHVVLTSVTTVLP
OXTR agonist = agonists of human oxytocin receptor. hit rate 0.32% among 320,000. P30559. activation, % at 3 µM. CHO-OTR cells, Fluo-8 calcium fluorescence; normalized: DMSO 0%, oxytocin 100%;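 active = activation above the mean of all tested compounds plus 3 SD, cutoff set per screening run, cut at about 20% in these data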;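 also: peak over basal fluorescence ratio from a 100 s FLIPR kinetic read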
CHO parental Ca = counter-screen for OX1R antagonists: effect in parental CHO cells; parental CHO-K1, ATP-induced calcium, Fluo-8 fluorescence; inhibition, % at 5.6 µM; hit rate 0.63% among 330,000; AID 463079;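 active = inhibition above that plate's mean sample inhibition plus 3 SD, cut at about 26% in these data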;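 also: 0% = ATP-challenged DMSO wells and 100% = DMSO wells without ATP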
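Material – parental CHO cells · Reagent – ATP stimulus · Compound – single nominal dose of 5.6 µM per compound · Detection – Fluo-8 fluorescence · Read-out basis – percent inhibition of calcium signal · Controls – ATP-challenged DMSO wells low, unchallenged DMSO wells high · Repeats – no replicates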
OX1R antag-2 = OX1R (human) antagonism | O43613 | OX1R-expressing cells, FRET antagonist read-out | inhibition, % at 6.6 µM | hit rate 1.8% among 330,000 | AID 485270; in the data active = inhibition mostly above about 38%, no sharp cut-off; inactive = mostly below about 40%;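 also: 0% = agonist challenge alone and 100% = reference antagonist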
OXTR potentiate = potentiates the human oxytocin receptor response | CHO-OTR cells, Fluo-8 calcium fluorescence, potentiator mode; 0% = oxytocin EC15, 100% = EC100 | AID 2445 | hit rate 0.061% among 320,000 | P30559 | activation, % at 3 µM;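 active = activation above that plate's cutoff, the mean activation of tested compounds plus 3 SD, cut at about 6.6% in these data, passing the limit was not always enough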;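 also: 100% uses oxytocin at 75 nM as the full agonist control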
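Dosing: Single dose, 3.0 µM nominal final compound concentration | Material: Human OTR in CHO cells | Technique: Kinetic Fluo-8 calcium fluorescence | Benchmarks: EC15 oxytocin alone as 0%, 75 nM oxytocin as 100% | Probe or stimulus: Oxytocin at about EC15, sub-maximal agonist stimulus | Incubation: Compound 6 min at room temperature before oxytocin, 100 s read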
V1aR counter = counter-screen for oxytocin receptor agonists: human V1a receptor agonists. P37288. CHO-V1R cells, Fluo-8 calcium fluorescence, agonist mode; 0% DMSO, 100% 3 nM vasopressin. activation, % at 3 µM. hit rate 0.25% among 320,000;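 active = activation above the mean activation of all tested compounds plus 3 SD, per screening run, cut at about 20% in these data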;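 also: signal is peak over basal fluorescence ratio across a 100 second FLIPR read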
Numbers without * were called inactive; . = no result shown.

SMILES | OX1R antag-1 | OXTR agonist | CHO parental Ca | OX1R antag-2 | OXTR potentiate | V1aR counter
CC[N+](CC)(CC)CCCCOc1ccc2c(c1)C(=O)c1cc(OCCCC[N+](CC)(CC)CC)ccc1-2 | -5.8 | -0.3 | -7.2 | 57.4* | 3.1 | 0.0
COCCN1C(=O)/C(=C/c2ccc(N3CCCC3)cc2C)SC1=S | 32.5 | 10.2 | 31.5* | 11.9 | -10.8 | 18.4
COc1cccc(CCNc2ccc(N3C(=O)CC(C)C3=O)cc2[N+](=O)[O-])c1 (centres undefined) | -23.9 | 5.7 | -8.9 | 30.0 | -5.4 | 5.8
Cc1csc(SCC(=O)NCc2ccccc2Cl)n1 | -23.9 | -2.1 | 2.6 | -4.2 | -8.6 | -1.2
Cc1ccc(CNC(=O)c2ccc3c(c2)S(=O)(=O)c2ccccc2C3=O)o1 | -12.1 | -2.3 | -10.5 | 46.1 | -9.1 | -1.4
COc1cccc(/C=N/NC(=O)CN(C)S(=O)(=O)c2ccccc2)c1OC | -17.1 | 1.7 | -6.4 | -1.9 | -5.6 | 1.8
COc1cccc(NC(=O)COC(=O)c2c3c(nc4ccccc24)CCC(C)C3)c1 (centres undefined) | 12.6 | -2.3 | -3.6 | 36.3* | -6.3 | -0.6
O=C(COc1ccc(Cl)cc1Br)Nc1nnc(C2CC2)s1 | 2.2 | 1.1 | -1.9 | 1.5 | -0.1 | -0.3
COc1ccccc1CCNC(=O)CSc1nnc2ccc(-c3ccncc3)nn12 | -19.9 | -0.6 | -11.9 | 39.2* | -3.7 | 0.6
N=c1c(C(=O)NCCc2ccccc2)cc2c(=O)n3ccccc3nc2n1CCCN1CCOCC1 | -6.9 | -0.8 | -4.6 | 44.8* | -1.6 | -0.9
CCC(=O)C1CCCN(C(=O)CCc2nnc(-c3ccc(C(C)=O)s3)o2)C1 (centres undefined) | -14.0 | 0.6 | -9.6 | 38.0* | -3.3 | 1.2
O=C(c1ccc([N+](=O)[O-])cc1[N+](=O)[O-])N1CCN(C(=O)C2CCCO2)CC1 (centres undefined) | -6.3 | -1.4 | -4.0 | 33.5* | -3.1 | -0.2
COC(=O)c1cc(C(=O)Nc2nnc(CC(C)C)s2)cc([N+](=O)[O-])c1 | -2.0 | 0.6 | -0.9 | 22.4 | -6.1 | 0.7
CCOc1ccc(NC(=O)COC(=O)c2cc(C)oc2C)cc1 | -9.7 | -0.5 | -3.8 | 13.4 | 1.5 | -0.4
Cc1ccccc1C(=O)Oc1ccc2ccc(O)cc2c1 | 16.4 | -0.4 | 65.9* | 19.1 | -9.0 | 0.7
COc1ccc(S(=O)(=O)N(Cc2cccs2)C2CCCC2)cc1 | 54.0* | -0.9 | 44.2* | 44.1 | -20.0 | 1.5
CCc1ccc(NC(=O)CCC(=O)c2ccc(C)cc2)cc1 | -2.4 | -1.9 | 31.5* | -12.4 | -17.1 | -1.1
Cc1ccc(S(=O)(=O)Cc2cc(F)c([N+](=O)[O-])cc2[N+](=O)[O-])cc1 | 59.6* | -0.2 | 56.5* | 40.9* | -6.7 | 3.0
Cc1cc2n(n1)C(c1ccccc1)CC(c1ccc(Br)cc1)=N2 (centres undefined) | -8.0 | 2.3 | -12.1 | 7.5 | 0.8 | 2.6
O=C1C(=O)N(c2nccs2)C(c2ccccc2F)/C1=C(\O)c1ccc2c(c1)OCCO2 (centres undefined) | -4.6 | -1.0 | -6.5 | 3.3 | -7.0 | 1.8
Cc1cccc(NC2=C(NC(=O)c3ccccc3)C(=O)c3ccccc3C2=O)c1 | -26.5 | -2.0 | -27.9 | 75.0* | 9.3 | -0.4
Cc1cccn2c(=O)c3cc(C(=O)NC4CCCCC4)c(=N)n(Cc4ccc(F)cc4)c3nc12 | -7.8 | -0.6 | -8.8 | 10.3 | -7.1 | 0.1
Cc1cc(Cl)ccc1NC(=S)NCc1ccc(S(N)(=O)=O)cc1 | 0.7 | -1.1 | 9.7 | 12.9 | -15.5 | -0.3
O=C(Nc1ccc(F)c(Cl)c1)Nc1csc2ccccc12 | 50.1* | 11.9 | 40.5* | 67.0* | -16.8 | 5.9
CCCCC(O)(c1ccc(OC)cc1)C(CN1CCOCC1)c1ccccc1 (centres undefined) | -61.1 | -0.8 | -40.1 | 1.6 | -3.4 | -0.8
SMILES | OX1R antag-1 | OXTR agonist | CHO parental Ca | OX1R antag-2 | OXTR potentiate | V1aR counter
CCCN(CC(=O)Nc1ccccc1OC)C(=O)Cn1[nH]c(=O)c2ccccc2c1=O | -22.4 | 0.9 | -22.2 | 7.3 | 4.5 | 0.0
C/C(=N\NC(=O)c1nnn(-c2nonc2N)c1CSc1ccccc1)c1cccnc1 | -23.6 | 3.2 | -22.1 | 9.8 | -10.0 | 3.7
Cc1ccc(NC(=S)NNC(=O)c2cccc([N+](=O)[O-])c2)cc1Cl | -14.9 | 1.9 | -14.6 | 40.0* | -10.7 | 4.0
COc1ccc(CN(C)C(=O)c2cc(S(=O)(=O)NCc3ccccc3)ccc2C)c(OC)c1 | 9.9 | 3.6 | 0.8 | 33.1* | -11.8 | 4.7
O=C1C(Cl)=C(Nc2ccccc2)C(=O)c2ccccc21 | 17.6 | -1.9 | 24.1 | 39.9 | -5.0 | -1.2
CC(=O)NCC(=O)NC1CCCc2c1cnn2-c1ccc(C(C)(C)C)cc1 (centres undefined) | 8.3 | 0.6 | -9.0 | 11.7 | -12.5 | 0.4
COC(=O)CCN(C(=O)c1cc([N+](=O)[O-])cc([N+](=O)[O-])c1)c1ccccn1 | -17.2 | 0.7 | 0.6 | 66.3* | -1.9 | 0.3
Cc1ccn2cc(-c3cccc([N+](=O)[O-])c3)nc2c1 | -24.6 | -2.6 | -18.2 | 65.5* | 9.4 | -1.6
CC(=O)c1cc(N2CCC(C(=O)O)CC2)ccc1[N+](=O)[O-] | -9.9 | -0.6 | -17.9 | 66.8* | -15.3 | 0.2
O=C(NN=C1CCCCCCC1)c1ccccn1 | -15.6 | -0.4 | -3.5 | 2.6 | 2.0 | -0.5
Cc1ccc2cc(C3C(C#N)=C(N)Oc4c3ccc3cccnc43)c(=O)[nH]c2c1 (centres undefined) | -11.7 | -1.6 | -22.9 | 45.4* | 3.7 | -1.2
CC(C)(C)OC(=O)C[C@@H]1C/C=C\C[C@H](CC(=O)NCCO)C(=O)NC[C@@H](c2ccccc2)OC1=O | -8.5 | 0.5 | -8.9 | 4.3 | 3.9 | 0.8
CCCn1c(=O)c(C(=O)Nc2ncccc2C)c(O)c2ccccc21 | -10.1 | 29.9* | -13.5 | 13.2 | -9.5 | 27.8*
CSc1nc(C)cc(OCCNS(=O)(=O)c2ccc(C)cc2)n1 | 12.7 | 0.9 | -19.7 | 39.0* | -9.8 | 1.5
CCC(C(=O)OCC(=O)Nc1ccc(C)c(S(=O)(=O)N2CCOCC2)c1)c1ccccc1 (centres undefined) | 12.7 | 1.4 | -16.4 | 20.6 | -16.2 | 4.1
O=C(NCc1ccccc1)c1ccc(-c2ccccc2F)o1 | -12.1 | -1.3 | 4.2 | 58.6* | -12.4 | -0.1
CCN(CC)C(=O)CSc1nnc(SC(C)C(=O)NC2CC2)s1 (centres undefined) | 0.8 | 1.5 | -5.2 | 17.5 | 1.9 | 0.8
O=C1c2ccccc2C(=O)c2c(O)c(O)cc(O)c21 | 0.2 | -1.0 | -1.8 | 28.1* | -4.0 | 0.7
N#Cc1c(-c2ccccc2)nc(SCC(=O)N2c3ccccc3Sc3ccccc32)[nH]c1=O | -15.1 | 0.0 | -4.7 | 76.0* | -2.6 | 1.6
COc1cc(-c2nc3ccccn3c2NCc2ccccc2)ccc1SC1CCCCC1 | -10.2 | -1.1 | 61.8* | 23.1 | -8.2 | -1.2
CC(=O)Nc1ccc(N=c2cc([N+](=O)[O-])cc(Cl)n2O)cc1 | -5.5 | 0.3 | -2.2 | 65.9* | -8.6 | -0.2
